Key:
Rattus norvegicus [1] = assay: Antihypertensive activity in renal hypertensive rats 2 hr after oral administration (10 mg/Kg); assay type: functional
Summary of the method: (§1)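 Renal hypertensive rats (5 or 10 per group), 10 mg/kg given orally. Systolic pressure measured indirectly by tail occluding cuff with pulse sensor, once before dosing as control and again at 1, 2, 4, 6 and 8 h. Values are changes in mean systolic pressure from control (mmHg). Significance of control vs posttreatment assessed by Wilcoxon's signed rank test (p < 0.05).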

Rattus norvegicus [2] = assay: Antihypertensive activity in renal hypertensive rats 6 hr after oral administration (10 mg/Kg); assay type: functional; summary of the method: as §1
Felis catus [3] = assay: Change in blood pressure in normotensive anesthetized cat.; assay type: functional
Summary of the method: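 Normotensive cats of either sex (2-4 kg) anesthetized with α-chloralose (80 mg/kg iv). Trachea, femoral artery and jugular vein cannulated. Compound given iv at 10 mg/kg, with 1 mg/kg iv used in one case. Mean blood pressure recorded by pressure transducer before and 30 min after dosing, reported as decrease in mmHg.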

Rattus norvegicus [4] = assay: Antihypertensive activity in renal hypertensive rats 1 hr after oral administration (10 mg/Kg); assay type: functional; summary of the method: as §1
Rattus norvegicus [5] = assay: Antihypertensive activity in renal hypertensive rats 8 hr after oral administration (10 mg/Kg); assay type: functional; summary of the method: as §1
Rattus norvegicus [6] = assay: Antihypertensive activity in renal hypertensive rats 4 hr after oral administration (10 mg/Kg); assay type: functional; summary of the method: as §1
Felis catus [7] = assay: Control blood pressure in normotensive anesthetized cat at dose 10 mg/Kg iv

Row | SMILES | BP (Rattus norvegicus [1]) [mmHg] | BP (Rattus norvegicus [2]) [mmHg] | BP (Felis catus [3]) [mmHg] | BP (Rattus norvegicus [4]) [mmHg] | BP (Rattus norvegicus [5]) [mmHg] | BP (Rattus norvegicus [6]) [mmHg] | control BP (Felis catus [7]) [mmHg]
1 | CCOC(=O)C(CN)c1c[nH]c2ccc(Br)cc12.Cl (configuration not stated) | -7 | -3 | -18 | -3 | 1 | -2 | 143
2 | COC(=O)C(CN(C)C)c1c[nH]c2ccc(OC)cc12.O=C(O)C(=O)O (configuration not stated) | -2 | 14 | -35 | -9 | 13 | 1 | 167
3 | COC(=O)C(CN(C)C)c1c[nH]c2ccccc12 (configuration not stated) | 0 | 11 | -35 | -2 | 1 | 2 | 145
4 | COc1ccc2[nH]cc(C(CN)C(=O)O)c2c1 (configuration not stated) | -10 | -6 | -5 | -1 | -2 | 2 | 142
5 | CCOC(=O)CC(CNC(C)=O)c1c[nH]c2ccccc12 (configuration not stated) | -11 | -6 | -21 | -8 | -2 | -7 | 169
6 | CCOC(=O)C(CNC(C)=O)c1cn(C(=O)OCC)c2ccccc12 (configuration not stated) | -3 | -22 | -49 | -3 | -18 | -18 | 135
7 | COC(=O)CC(CN)c1c[nH]c2ccccc12 (configuration not stated) | -11 | -7 | -4 | -1 | -1 | 2 | 184
8 | COc1ccc2[nH]cc(C(CN)CO)c2c1.O=C(O)C(=O)O (configuration not stated) | -15 | -8 | – | -13 | 0 | 4 | –
9 | COC(=O)C(CN)c1c(C)[nH]c2ccc(OC)cc12.Cl (configuration not stated) | -2 | -8 | 1 | 2 | -3 | -8 | 164
10 | CCOC(=O)CC(c1nnn[nH]1)c1c[nH]c2ccc(OC)cc12 (configuration not stated) | -21 | -16 | -11 | -16 | -11 | -25 | 136
11 | CCOC(=O)C(N)Cc1c[nH]c2ccc(O)cc12 (configuration not stated) | -5 | 2 | -24 | -14 | 1 | 2 | 156
12 | CCOC(=O)C(CNC(C)=O)c1cn(C(=O)OCC)c2cccc(Cl)c12 (configuration not stated) | -1 | 0 | 11 | -8 | 2 | 3 | 183
13 | COC(=O)C(CN)c1c[nH]c2ccc(F)cc12.Cl (configuration not stated) | -18 | -4 | -30 | -28 | 1 | -9 | 133
14 | COc1ccc2[nH]cc(C(CNC(C)=O)C(=O)O)c2c1 (configuration not stated) | -18 | -28 | -14 | -16 | -8 | -24 | 154
15 | CCCCCOC(=O)C(CN)c1c[nH]c2ccc(OC)cc12.Cl (configuration not stated) | -11 | -11 | 2 | -7 | -4 | -3 | 148
16 | CCOC(=O)NCC(c1nnn[nH]1)c1c[nH]c2ccc(OC)cc12 (configuration not stated) | 2 | 2 | 5 | -2 | 0 | 0 | 160
17 | CCOC(=O)C(CNC(C)=O)c1cn(C(=O)OCC)c2ccc(OC)cc12 (configuration not stated) | -12 | -20 | 0 | -15 | -14 | -21 | 195
18 | COC(=O)C(CN)c1c[nH]c2cc(OC)c(OC)cc12.Cl (configuration not stated) | -2 | -7 | -16 | -15 | -2 | -4 | 160

Row | SMILES | BP (Rattus norvegicus [1]) [mmHg] | BP (Rattus norvegicus [2]) [mmHg] | BP (Felis catus [3]) [mmHg] | BP (Rattus norvegicus [4]) [mmHg] | BP (Rattus norvegicus [5]) [mmHg] | BP (Rattus norvegicus [6]) [mmHg] | control BP (Felis catus [7]) [mmHg]
19 | NCC(C(=O)O)c1c[nH]c2ccc(F)cc12 (configuration not stated) | -26 | -15 | -25 | -19 | 0 | -27 | 180
20 | NCC(c1nnn[nH]1)c1c[nH]c2ccccc12 (configuration not stated) | 1 | 5 | -5 | 8 | 2 | 8 | 155
21 | CCOC(=O)CC(c1nnn[nH]1)c1c[nH]c2cccc(Cl)c12 (configuration not stated) | -12 | -2 | -35 | -4 | 4 | -5 | 135
22 | CCOC(=O)CC(c1nnn[nH]1)c1c[nH]c2cc(OC)c(OC)cc12 (configuration not stated) | -15 | -25 | -6 | -11 | -14 | -20 | 164
23 | COc1ccc2[nH]cc(C(CN)C(=O)OC(C)C)c2c1.Cl (configuration not stated) | -1 | 7 | -48 | 7 | 13 | 13 | 181
24 | COC(=O)C(CN)c1c[nH]c2ccc(Br)cc12.Cl (configuration not stated) | -10 | 8 | -35 | -6 | 7 | 6 | 125
25 | Cl.NCC(C(=O)O)c1c[nH]c2ccc(Br)cc12 (configuration not stated) | -5 | 5 | -15 | -12 | 0 | 0 | 115
26 | COC(=O)C(CN)c1c[nH]c2ccc(Cl)cc12.Cl (configuration not stated) | -5 | 2 | -61 | -8 | 5 | 0 | 160
27 | NCC(CC(=O)O)c1c[nH]c2ccccc12 (configuration not stated) | -3 | -14 | -11 | -11 | 1 | -3 | 152
28 | COC(=O)C(CN)c1c[nH]c2ccc(O)cc12.Cl (configuration not stated) | 1 | 0 | -85 | 7 | 7 | 4 | 135
29 | NCC(C(=O)O)c1c[nH]c2cc(Cl)ccc12 (configuration not stated) | -5 | -14 | -2 | -4 | -9 | -6 | 179
30 | COC(=O)C(c1c[nH]c2ccc(OC)cc12)C(C)N (configuration not stated) | -3 | 3 | – | -6 | 2 | -3 | –
31 | COC(=O)C(CN)c1c[nH]c2ccccc12.Cl (configuration not stated) | -9 | -6 | -53 | -7 | -7 | -9 | 156
32 | CCOC(=O)CC(c1nnn[nH]1)c1c[nH]c2ccccc12 (configuration not stated) | -22 | -22 | 2 | -4 | -7 | -27 | 168
33 | CCOC(=O)C(CNC(C)=O)c1cn(C(=O)OCC)c2cc(Cl)ccc12 (configuration not stated) | -12 | -7 | -2 | -18 | -3 | -12 | 165
34 | CCCOc1ccc2[nH]cc(C(CN)C(=O)OC)c2c1.Cl (configuration not stated) | 6 | 9 | – | -6 | 5 | 8 | 150
35 | COC(=O)C(CN)c1c[nH]c2cccc(Cl)c12.Cl (configuration not stated) | -9 | -9 | -10 | -7 | -8 | -20 | 131
36 | CCOC(=O)C(C)(N)Cc1c[nH]c2ccc(O)cc12 (configuration not stated) | -7 | 22 | 9 | -2 | 6 | 14 | 142

Reference: ChEMBL document CHEMBL1122079, “Tryptophan analogues. 1. Synthesis and antihypertensive activity of positional isomers” (1982)
